Measurements of several laboratories.

Structure (SMILES)	tested on	assay	test system	setting	measurement	result
Cn1cc2c3c1C(=O)C(NCCc1ccc(O)cc1)=CC3=[N+](C)CC2	Plasmodium falciparum	parasite growth, SYBR Green	W2	blood stage	IC50	394 nM
O=C(NO)c1ccc(CNc2nc3cccc(-c4ccc5c(c4)OCO5)n3n2)cc1	NCI-H460	cell growth or viability, SRB			GI50	680 nM
CNc1ncc2c(/C=C/C(=O)N3CCCC(OC)C3)nn(Cc3cccc(C)c3)c2n1 (stereo not drawn)	FLO-1	cell growth or viability, resazurin		5 days	EC50	13800 nM
C=CC(=O)NC1CCN(c2ncc3ncnc(Nc4ccc(Oc5ccc6c(c5)ncn6C)c(C)c4)c3n2)CC1	SW900	cell growth or viability			EC50	46.3 nM
CNc1ncc2c(/C=C/C(=O)N3CCC(O)CC3)nn(CC3CCCC3)c2n1	FLO-1	cell growth or viability, resazurin		5 days	EC50	> 30000 nM
O=C1C=C2NCCc3c[nH]c(c32)C1=O	Plasmodium falciparum	parasite growth, SYBR Green	DD2	blood stage	IC50	23700 nM
CNc1ncc2c(/C=C/C(=O)N3CCC(OC)CC3)nn(CC3CCCCC3)c2n1	FLO-1	cell growth or viability, resazurin		5 days	EC50	7150 nM
O=C(/C=C/c1cn(Cc2cn(-c3ccnc4cc(Cl)ccc34)nn2)c2ccccc12)c1cc(OCc2ccccc2)cc(OCc2ccccc2)c1	Plasmodium falciparum	parasite growth, SYBR Green	3D7	10 µM, blood stage	inhibition	49%
COC1=CC2=[N+](C)CCc3c[nH]c(c32)C1=O	Plasmodium falciparum	parasite growth, SYBR Green	DD2	blood stage	IC50	1630 nM
O=C(/C=C/c1cn(Cc2cn(-c3ccnc4cc(Cl)ccc34)nn2)c2ccccc12)c1ccc([N+](=O)[O-])cc1	Plasmodium falciparum	parasite growth, SYBR Green	3D7	5 µM, blood stage	inhibition	3.86%
Nc1ncnc2c1c(/C=C/C(=O)N1CCC(O)CC1)nn2CC1CCCC1	FLO-1	cell growth or viability, resazurin		5 days	EC50	> 30000 nM
CCN(CC)CCCC(C)Nc1ccnc2cc(Cl)ccc12 (stereo not drawn)	Plasmodium falciparum	parasite growth, SYBR Green	3D7	25 nM, blood stage	inhibition	52.5%
COC(=O)/C=C/c1nn(CC2CCCC2)c2ncnc(N)c12	FLO-1	cell growth or viability, resazurin		5 days	EC50	> 30000 nM
O=C(/C=C/c1cn(Cc2cn(-c3ccnc4cc(Cl)ccc34)nn2)c2ccccc12)c1ccc(F)cc1	Plasmodium falciparum	parasite growth, SYBR Green	3D7	10 µM, blood stage	inhibition	47.1%
COCC(=O)N1CCCC(C(=O)NCc2nc(-c3ccccc3)cs2)C1 (racemic)	Plasmodium falciparum	parasite growth, SYBR Green		72 h	EC50	150 nM
